This is an account of results in PMC3880621 (Journal of medicinal chemistry, 2013).

Data set [1] is classed as physicochemical. Particulars: for rate of decomposition of NONO-salicylate derivatives: spontaneous, pH not printed at the place.
The next data set can be described thus: Guinea pig serum. It counts as in vitro ADME. Particulars: pH 7.4, 37°C; for first-order rate constant k2 of loss of 241 nm peak: 2% guinea pig serum, second, slow process. Summed up: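 Test compound added from a 1000× DMSO stock to 50 μM DTPA in Ca/Mg-free DPBS, pH 7.4, with 2% guinea pig serum at 37°C; blank was buffer plus serum. UV spectra taken every second for 600 s, then every 60–120 s; total scan 2500 s to 62 h. Rate constants from fitting A = ΔAe^(−kt) + A∞.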

Data set [2] can be described thus: Fetal bovine serum induced hydrolysis, followed spectrophotometrically. The following applies: pH 7.4, 37°C, n = 1. Format: in vitro ADME.
The next data set is described as follows: Stomach ulcerogenicity. Particulars: rats; for ulcerogenicity compared to control: 1.38 mmol/kg; for ulcer index: 1.38 mmol/kg p.o., 6 h post-administration. Format: in vivo, Sprague-Dawley rats. Summed up: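 Sprague-Dawley rats fasted 24 h with water available, then dosed orally at 1.38 mmol/kg suspended in 1.2 mL 1% methylcellulose; controls received vehicle. Killed by CO2 at 6 h; stomachs removed onto ice and lesions inspected under a magnifier, scored by size. Ulcer index = summed ulcer length per stomach, averaged over the animals in the group.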

In the next data set the test system is COX-2. Description: PGE2 levels in A549 cells. Format: cell-based, human. Particulars: 25 and 50 μM, 24 h. The method, boiled down:
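A549 cells grown in RPMI 1640 with 10% FBS and penicillin/streptomycin. Seeded at 50,000 per well, grown 12 h, then given test compound at 25 or 50 μM (0.1% DMSO) for 24 h at 37°C. Supernatant PGE2 measured by competitive EIA (AChE tracer plus monoclonal antibody, overnight at 4°C), developed with Ellman's reagent, absorbance at […]. Triplicate.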

A further data set concerns HUVECs. Kind of data set: MTT cell viability assay, HUVECs. Format: cell-based, human. The following applies: 48 h, 25-100 μM, n = 1. Summed up: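 HUVECs kept in endothelial growth medium at 37°C, 5% CO2, 80% humidity. Seeded at 8,000–10,000 per well, grown overnight, then treated 48 h across a concentration range (prodrugs 0–200 μM). MTT (2 mg/mL solution) added for 1 h at 37°C; medium removed, formazan dissolved in DMSO, absorbance read at 550 nm. One experiment, at least triplicate wells.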
Background: Tetrazolium dyes change colour on reduction, which living cells bring about.

The target in another data set is GAPDH (Homo sapiens, UniProt P04406). Description: GAPDH activity in A549 cells. Format: cell-based. The following applies: 100 μM, 1 h. The method, boiled down: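 A549 cells, seeded at 30,000 per well and grown overnight, exposed to test compound at 100 μM for 1 h at 37°C. Cells lysed in kit lysis buffer for 20 min at 4°C. Lysate mixed with kit mastermix; fluorescence read at 570 nm with excitation at 540 nm. Triplicate; mean ± SD; one-way ANOVA versus untreated control.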

Data set [3] deals with isolated murine ventricular myocytes. Format: cell-based, mouse. The following applies: 500 μM.
The subject of data set [4] is various cancer cells lines. Particulars: read-out: IC50 (cytotoxicity); cited from earlier work.
[5] abbreviates: pH 7.4, PBS with 50 μM DTPA, 37°C.

SMILES strings stand for the structures. Where only a bound is given, the exact number is not on record here.

Sequence of GAPDH (P04406 whole entry): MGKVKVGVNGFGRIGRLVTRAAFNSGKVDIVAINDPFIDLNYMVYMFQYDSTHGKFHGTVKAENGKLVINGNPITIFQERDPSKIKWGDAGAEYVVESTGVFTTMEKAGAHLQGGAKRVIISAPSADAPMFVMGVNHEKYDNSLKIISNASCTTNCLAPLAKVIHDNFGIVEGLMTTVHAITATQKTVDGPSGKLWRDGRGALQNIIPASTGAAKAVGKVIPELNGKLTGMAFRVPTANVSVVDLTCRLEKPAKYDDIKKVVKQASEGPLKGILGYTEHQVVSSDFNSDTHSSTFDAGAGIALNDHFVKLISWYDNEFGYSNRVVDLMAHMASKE

As to `CC(=O)Oc1ccccc1C(=O)OCO/N=[N+](\[O-])NC(C)C` [IPA/NO-aspirin, O^2-(Acetylsalicyloyloxymethyl)-1-(N-isopropylamino)-diazen-1-ium-1,2-diolate], the “first-order rate constant of decomposition at 241 nm” value in [1] (setting [5]) is listed as “(2.6 ± 0.2) × 10^−5 s^−1”. In data set [1] (pH 10, 37°C), the “rate constant of hydrolysis/decomposition at pH 10” value was “(3.5 ± 0.8) × 10^−3 s^−1”. Also, the “first-order rate constant k2 of loss of 241 nm peak” value in the data set “Guinea pig serum” is “(6.5 ± 0.12) × 10^−4 s^−1”. Besides, in data set [2], the “rate constant of decomposition with FBS” value came to 2.7e-05 s⁻¹. Besides, the “ulcerogenicity compared to control” value in the data set “Stomach ulcerogenicity” is given as “not significantly increased compared to control”. Moreover, the PGE2 levels result with COX-2 is “decreased most significantly”. The “effect on viability of HUVECs” value in the data set with HUVECs was “no effect on viability up to 100 μM”. For the same molecule, at GAPDH, the “inhibition of GAPDH activity” value is on record as “highest”. For the same molecule, the “change of time of half-relaxation from peak shortening” value in data set [3] (mean ± SEM) was −17 ± 3%. The “increase in sarcomere shortening from control” value in data set [3] (n = 12, mean ± SEM) is “+201 ± 18%”.
As for `CC(C)N/[N+]([O-])=N/OCOC(=O)c1ccccc1O` [IPA/NO-salicylate, O^2-(2-hydroxybenzoyloxymethyl)-1-(N-isopropylamino)-diazen-1-ium-1,2-diolate], in [1], the “rate of decomposition of NONO-salicylate derivatives” value came out at 7e-05 s⁻¹.
The same measure, in the same setting: as for `CCN(CC)/[N+]([O-])=N/OCOC(=O)c1ccccc1O` [DEA/NO-salicylate, O^2-(2-hydroxybenzoyloxymethyl)-1-(N,N-diethylamino)-diazen-1-ium-1,2-diolate], the figure is 3.1e-05 s⁻¹.
The term IC50 denotes the concentration needed to halve the response being measured. On to `CC(=O)Oc1ccccc1C(=O)O` [aspirin, acetylsalicylic acid, reference compound], for which the “first-order rate constant of spontaneous hydrolysis at 295 nm” value in data set [1] (setting [5]) was determined as 9.8e-06 s⁻¹. In data set [1] (pH 10, 37°C), the “rate constant of hydrolysis/decomposition at pH 10” value is reported as “(1.6 ± 0.5) × 10^−4 s^−1”. For the same molecule, in the data set “Guinea pig serum” (guinea pig serum), the “rate of hydrolysis in the presence of guinea pig serum” value is “(4.7 ± 0.17) × 10^−4 s^−1”. The ulcer index in the data set “Stomach ulcerogenicity” turned out to be 57.4 ± 3.1. Also, the IC50 in [4] was over 1000 µM.
For the molecule `CCN(CC)/[N+]([O-])=N/OCOC(=O)c1ccccc1OC(C)=O` [DEA/NO-aspirin, O^2-(Acetylsalicyloyloxymethyl)-1-(N,N-diethylamino)-diazen-1-ium-1,2-diolate], the “first-order rate constant of decomposition at 241 nm” value in [1] (setting [5]) turned out to be 5.3e-06 s⁻¹. Further, the “rate constant of initial growth near 250 nm (production of DEA/NO)” value in [1] (pH 10, 37°C) is given as “(4.5 ± 0.6) × 10^−5 s^−1”. In addition, the “first-order rate constant k2 of loss of 241 nm peak” value in the data set “Guinea pig serum” was “(1.1 ± 0.6) × 10^−3 s^−1”. Further, in the data set “Stomach ulcerogenicity”, the ulcer index was determined as 0 and the “ulcerogenicity compared to control” value was “not significantly increased compared to control”. Moreover, the “effect on viability of HUVECs” value in the data set with HUVECs is given as “no effect on viability up to 100 μM”.
Take `CC(C)N/[N+]([O-])=N/[O-].[Na+]` [IPA/NO, sodium 1-(N-isopropylamino)diazen-1-ium-1,2-diolate, reference compound]: the “rate constant of hydrolysis/decomposition at pH 10” value in data set [1] (pH 10, 37°C) is on record as 4.1 × 10^−4 s^−1.
